The subject of data set [1] is RAW264.7. Nature of the data set: Antiinflammatory activity in mouse RAW264.7 cells assessed as inhibition of LPS-induced NO production by Griess assay. The format is functional, cell-based. The procedure, abridged: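 RAW 264.7 cells in DMEM/10% FBS seeded at 5 × 10^4 per well for 24 h. Samples added in DMSO (1% final) together with 2 μg/mL LPS and incubated 24 h. Nitrite read at 540 nm by Griess reagent.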
(In general: The Griess reaction detects nitrite, a stable product of nitric oxide.)

Data set [2] in a line: Cytotoxicity against mouse RAW264.7 cells assessed as reduction in cell viability after 24 hrs by MTT assay. The class given is cell-based. The procedure, abridged:
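MTT viability test in RAW 264.7 cells plated at 5 × 10^3 per well for 24 h. Cells were treated with sample at final 50 μM in 1% DMSO for 24 h. 1% DMSO served as vehicle control and cell-free medium as blank. MTT was added for 4 h, formazan dissolved in DMSO, and absorbance read at 490 nm.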

Data set [3] concerns RAW264.7. Nature of the data set: Inhibition of NF-kappaB (unknown origin) expressed in mouse RAW264.7 cells at 50 uM pretreated for 1 hr followed by stimulation with LPS measured after 6 hrs by luciferase reporter gene assay. The format is cell-based. The method in brief: (§1)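 RAW 264.7 cells stably carrying a pNF-κB-Luc reporter, kept in DMEM/10% FBS with geneticin 500 μg/mL, 37 °C. Pretreated 1 h with sample (0.78–200 μM) and then stimulated with E. coli 055:B5 LPS for 6 h. […] Triplicates, mean ± SD; IC50 by sigmoidal nonlinear regression.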
A general note: In a reporter assay the amount or activity of a reporter protein is the signal.

The nature of data set [4]: Cytotoxicity against mouse RAW264.7 cells assessed as cell survival at 50 uM after 24 hrs by MTT assay. The class given is cell-based. The conditions noted are these: read-out: Survival. The procedure, abridged:
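RAW 264.7 mouse macrophages in DMEM with 10% FBS, penicillin and streptomycin, at 37 °C under 5% CO2. Seeded at 5 × 10^3 cells/well for 24 h, then exposed 24 h to samples at 50 μM final (1% DMSO; vehicle and cell-free blanks). MTT added, 4 h, medium replaced with DMSO, absorbance read at 490 nm.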

Data set [5] relates to RAW264.7. The data set is described as follows: Antiinflammatory activity in mouse RAW264.7 cells assessed as inhibition of LPS-induced NO production at 50 uM by Griess assay. The class given is functional. The method in brief: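 RAW 264.7 cells grown in DMEM with 10% FBS, penicillin/streptomycin, 37 °C, 5% CO2. Seeded 5 × 10^4 cells/well for 24 h, then given sample (final 50 μM, 1% DMSO) plus 2 μg/mL LPS for 24 h. Supernatant mixed with Griess reagents I and II, absorbance read at 540 nm. % inhibition computed against LPS-only (model) and no-LPS (blank) wells.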

Data set [6] can be described thus: Inhibition of NF-kappaB (unknown origin) expressed in mouse RAW264.7 cells pretreated for 1 hr followed by stimulation with LPS measured after 6 hrs by luciferase reporter gene assay. The class given is cell-based. The procedure, abridged: as §1

As to `C/C=C/CCC(=O)O[C@H]1C=CC2=C[C@]3(O)OC(=O)C(CO)=C3C[C@]2(C)[C@H]1C`, in data set [1], the IC50 (as a rule, the concentration needed to halve the response being measured) was found to be 26 µM. Further, in data set [2], the CC50 (as a rule, the concentration at which the toxic effect on the cells reaches its halfway point) at 24 h is > 50 µM. Moreover, in data set [3], the inhibition (in general, the change of the read-out against control, counted positive when it falls) is 20%. In data set [4], the viability at 24 h, 50 µM was > 90%. In addition, the inhibition at 50 µM in data set [5] amounted to 63%.

For the compound `C=C(C)[C@@H]1C[C@@]2(C)C(=CC1=O)[C@H](O)[C@H](O)C[C@@H]2C`, the CC50 at 24 h in data set [2] is > 50 µM. Further, the viability at 24 h, 50 µM in data set [4] was > 90%. The inhibition at 50 µM in data set [5] amounted to 22%.

Turning to `O=c1c(O)c(-c2ccc(O)c(O)c2)oc2cc(O)cc(O)c12` [QUERCETIN], the IC50 in data set [1] was determined as 15 µM. In addition, the CC50 at 24 h in data set [2] is > 50 µM.

Regarding `C=C(C)[C@@H]1C[C@@]2(C)C(=CC1=O)C[C@H](O)C[C@@H]2C`, in data set [2], the CC50 at 24 h was > 50 µM. The viability at 24 h, 50 µM in data set [4] was > 90%. For the same compound, the inhibition at 50 µM in data set [5] turned out to be 16%.

Regarding `C=C(C(=O)O)[C@@H]1C[C@@]2(C)C(=CC1=O)C=C[C@H](O)[C@@H]2C`, the CC50 at 24 h in data set [2] was > 50 µM. Besides, the viability at 24 h, 50 µM in data set [4] was > 90%. The inhibition at 50 µM in data set [5] came to 11%.

With `CC1=C2C[C@@]3(C)C(=C[C@H](O)[C@@H](O)[C@@H]3C)C=C2OC1=O`, the CC50 at 24 h in data set [2] is > 50 µM. The viability at 24 h, 50 µM in data set [4] was > 90%. Also, in data set [5], the inhibition at 50 µM worked out at 21%.

Regarding `C=C(C)[C@@H]1C[C@@]2(C)C(=C[C@H](O)C[C@@H]2C)C[C@H]1OC(C)=O`, the CC50 at 24 h in data set [2] is > 50 µM. Besides, in data set [4], the viability at 24 h, 50 µM is > 90%. Further, in data set [5], the inhibition at 50 µM was 30%.

For the compound `C/C=C/CCC(=O)O[C@H]1C=CC2=C[C@]3(O)OC(=O)C(C)=C3C[C@]2(C)[C@H]1C`, the IC50 in data set [1] came out at 15 µM; in data set [6], 72 µM. The CC50 at 24 h in data set [2] is > 50 µM. Also, the inhibition in data set [3] was 42%. Further, the viability at 24 h, 50 µM in data set [4] is > 90%. Also, the inhibition at 50 µM in data set [5] was 92%.

As for `C=C(C)[C@@H]1C[C@@]2(C)C(=CC(=O)C[C@@H]2C)C[C@H]1O`, in data set [2], the CC50 at 24 h is > 50 µM. Moreover, in data set [4], the viability at 24 h, 50 µM was > 90%. In data set [5], the inhibition at 50 µM was determined as 4%.

Regarding `CC1=C2C[C@]3(C)[C@@H](C)C=C[C@H](O)[C@@]3(O)C=C2OC1=O`, in data set [2], the 50% cytotoxic concentration (CC50) at 24 h is > 50 µM. The viability at 24 h, 50 µM in data set [4] is > 90%. In data set [5], the inhibition at 50 µM is 7%.

With `C=C(CO)[C@@H]1C[C@@]2(C)C(=CC(=O)C[C@@H]2C)C[C@H]1O`, in data set [2], the CC50 at 24 h was > 50 µM. In data set [4], the viability at 24 h, 50 µM is > 90%. In data set [5], the inhibition at 50 µM stood at 7%.

Take `C=C(C)[C@@H]1C[C@@]2(C)C(=C[C@H](O)C[C@@H]2C)C[C@H]1O`: in data set [2], the CC50 at 24 h was > 50 µM. Further, in data set [4], the viability at 24 h, 50 µM is > 90%. Further, the inhibition at 50 µM in data set [5] was 24%.

Consider `C=C(CO)[C@@H]1C[C@@]2(C)C(=C[C@H](O)C[C@@H]2C)C[C@H]1O`, for which, in data set [2], the CC50 at 24 h is > 50 µM. The viability at 24 h, 50 µM in data set [4] is > 90%. Besides, the inhibition at 50 µM in data set [5] is 15%.

For `C/C=C/CCC(=O)O[C@H]1C=CC2=CC(=O)/C(=C(\C)C(=O)O)C[C@]2(C)[C@H]1C`, in data set [1], the half-inhibitory concentration (IC50) worked out at 45 µM. Further, the CC50 at 24 h in data set [2] is > 50 µM. In data set [4], the viability at 24 h, 50 µM was > 90%. Further, the inhibition at 50 µM in data set [5] came out at 46%.

Regarding `CC(=O)O[C@H]1C(=O)C=C2C=C3OC(=O)C(C)=C3C[C@]2(C)[C@H]1C`, the half-maximal inhibitory concentration (IC50) in data set [1] amounted to 22 µM. For the same compound, the CC50 at 24 h in data set [2] was > 50 µM. Further, the viability at 24 h, 50 µM in data set [4] is > 90%. Further, in data set [5], the inhibition at 50 µM came to 68%.

As to `CC(=O)O[C@H]1[C@H](O)C=C2C=C3OC(=O)C(C)=C3C[C@]2(C)[C@H]1C`, the CC50 at 24 h in data set [2] is > 50 µM. The viability at 24 h, 50 µM in data set [4] is > 90%. For the same compound, the inhibition at 50 µM in data set [5] turned out to be 36%.

Consider `CC1=C2C[C@@]3(C)C(=C[C@@H](O)[C@@H](O)[C@@H]3C)C=C2OC1=O`, for which the CC50 at 24 h in data set [2] is > 50 µM. Moreover, the viability at 24 h, 50 µM in data set [4] is > 90%. Moreover, in data set [5], the inhibition at 50 µM stood at 23%.

`CC1=C2C[C@@]3(C)C(=C[C@@H](O)[C@H](O)[C@@H]3C)C=C2OC1=O`: in data set [2], the CC50 at 24 h is > 50 µM. The viability at 24 h, 50 µM in data set [4] was > 90%. Moreover, the inhibition at 50 µM in data set [5] turned out to be 11%.

For `C=C(C(=O)O)[C@@H]1C[C@@]2(C)C(=CC1=O)C=C[C@H](OC(=O)CC/C=C/C)[C@@H]2C`, the 50% inhibitory concentration (IC50) in data set [1] stood at 8 µM; in data set [6], 78 µM. In addition, the CC50 at 24 h in data set [2] is > 50 µM. Also, the inhibition in data set [3] amounted to 40%. In addition, in data set [4], the viability at 24 h, 50 µM is > 90%. For the same compound, the inhibition at 50 µM in data set [5] was 97%.

Regarding `C/C=C/CCC(=O)O[C@H]1C=CC2=CC(=O)[C@H](/C(C=O)=C\OC)C[C@]2(C)[C@H]1C`, the IC50 in data set [1] worked out at 25 µM. Further, the CC50 at 24 h in data set [2] is > 50 µM. Further, in data set [3], the inhibition came to 38%. The viability at 24 h, 50 µM in data set [4] is > 90%. In addition, the inhibition at 50 µM in data set [5] came to 66%.

Take `CC1=C2C[C@]3(C)[C@@H](C)C=C[C@H](O)[C@]3(O)C=C2OC1=O`: in data set [2], the CC50 at 24 h was > 50 µM. Also, the viability at 24 h, 50 µM in data set [4] was > 90%. In addition, the inhibition at 50 µM in data set [5] was found to be 12%.

For the compound `C=C(C)[C@@H]1C[C@@]2(C)C(=CC1=O)C[C@H](OC(C)=O)C[C@@H]2C`, in data set [2], the CC50 at 24 h was > 50 µM. Moreover, the viability at 24 h, 50 µM in data set [4] is > 90%. The inhibition at 50 µM in data set [5] was 29%.

With `S=C(S)N1CCCC1` [PYRROLIDINE DITHIOCARBAMATE], the IC50 in data set [6] is 37 µM.

Take `CC1=C2C[C@@]3(C)C(=CC(=O)C(O)=C3C)C=C2OC1=O`: in data set [2], the CC50 at 24 h was > 50 µM. Moreover, the viability at 24 h, 50 µM in data set [4] was > 90%. Further, the inhibition at 50 µM in data set [5] came out at 16%.

Values taken from ChEMBL document CHEMBL4477165, “Eremophilane-Type Sesquiterpenoids from an Acremonium sp. Fungus Isolated from Deep-Sea Sediments” (J Nat Prod, 2016).
